Laboratory results taken from ChEMBL document CHEMBL1671821, “Syntheses of 2-amino and 2-halothiazole derivatives as high-affinity metabotropic glutamate receptor subtype 5 ligands and potential radioligands for in vivo imaging” (J Med Chem, 2011).

Columns and labels:
[1] = molecular target: Metabotropic glutamate receptor 5 (Rattus norvegicus, UniProt P31424); experiment: Displacement of [3H]MPEP from mGluR5 in rat brain; type: tissue-based
Summary of the method: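 Competition binding on rat brain homogenate mGlu5 against [3H]MPEP at 1.0 nM. Run by the NIMH Psychoactive Drug Screening Program. Ki derived from triplicate determinations, n = 6 for some ligands. Values cited from earlier work were not measured here.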

[2] = molecular target: D(4) dopamine receptor (Homo sapiens, UniProt P21917); experiment: Binding affinity to dopamine D4 receptor
[3] = molecular target: D(1B) dopamine receptor (Homo sapiens, UniProt P21918); experiment: Binding affinity to dopamine D5 receptor
[4] = molecular target: Sodium-dependent dopamine transporter (Homo sapiens, UniProt Q01959); experiment: Binding affinity to DAT
[5] = molecular target: Delta-type opioid receptor (Homo sapiens, UniProt P41143); experiment: Binding affinity to DOR
[6] = Binding affinity to GABAA receptor
[7] = molecular target: Kappa-type opioid receptor (Homo sapiens, UniProt P41145); experiment: Binding affinity to KOR
[8] = molecular target: Histamine H1 receptor (Homo sapiens, UniProt P35367); experiment: Binding affinity to histamine H1 receptor
[9] = molecular target: Histamine H2 receptor (Homo sapiens, UniProt P25021); experiment: Binding affinity to histamine H2 receptor
[10] = molecular target: Histamine H3 receptor (Homo sapiens, UniProt Q9Y5N1); experiment: Binding affinity to histamine H3 receptor
[11] = molecular target: Histamine H4 receptor (Homo sapiens, UniProt Q9H3N8); experiment: Binding affinity to histamine H4 receptor
[12] = molecular target: Muscarinic acetylcholine receptor M1 (Homo sapiens, UniProt P11229); experiment: Binding affinity to muscarinic M1 receptor
[13] = molecular target: Muscarinic acetylcholine receptor M2 (Homo sapiens, UniProt P08172); experiment: Binding affinity to muscarinic M2 receptor
[14] = molecular target: Muscarinic acetylcholine receptor M3 (Homo sapiens, UniProt P20309); experiment: Binding affinity to muscarinic M3 receptor
[15] = molecular target: Muscarinic acetylcholine receptor M4 (Homo sapiens, UniProt P08173); experiment: Binding affinity to muscarinic M4 receptor
[16] = molecular target: Muscarinic acetylcholine receptor M5 (Homo sapiens, UniProt P08912); experiment: Binding affinity to muscarinic M5 receptor
[17] = molecular target: Metabotropic glutamate receptor 1 (Homo sapiens, UniProt Q13255); experiment: Binding affinity to mGluR1 receptor
[18] = molecular target: Metabotropic glutamate receptor 2 (Homo sapiens, UniProt Q14416); experiment: Binding affinity to mGluR2 receptor
[19] = molecular target: Metabotropic glutamate receptor 4 (Homo sapiens, UniProt Q14833); experiment: Binding affinity to mGluR4 receptor
[20] = molecular target: Metabotropic glutamate receptor 6 (Homo sapiens, UniProt O15303); experiment: Binding affinity to mGluR6 receptor
[21] = molecular target: Metabotropic glutamate receptor 8 (Homo sapiens, UniProt O00222); experiment: Binding affinity to mGluR8 receptor
[22] = molecular target: Mu-type opioid receptor (Homo sapiens, UniProt P35372); experiment: Binding affinity to MOR
[23] = molecular target: Sodium-dependent noradrenaline transporter (Homo sapiens, UniProt P23975); experiment: Binding affinity to NET
[24] = Binding affinity to NMDA receptor PCP binding site
[25] = molecular target: Sodium-dependent serotonin transporter (Homo sapiens, UniProt P31645); experiment: Binding affinity to SERT receptor
[26] = molecular target: Sigma non-opioid intracellular receptor 1 (Homo sapiens, UniProt Q99720); experiment: Binding affinity to sigma 1 receptor
[27] = Binding affinity to sigma 2 receptor
[28] = molecular target: 5-hydroxytryptamine receptor 1A (Homo sapiens, UniProt P08908); experiment: Binding affinity to 5HT1A receptor
[29] = molecular target: 5-hydroxytryptamine receptor 1B (Homo sapiens, UniProt P28222); experiment: Binding affinity to 5HT1B receptor
[30] = molecular target: 5-hydroxytryptamine receptor 1D (Homo sapiens, UniProt P28221); experiment: Binding affinity to 5HT1D receptor
[31] = molecular target: 5-hydroxytryptamine receptor 1E (Homo sapiens, UniProt P28566); experiment: Binding affinity to 5HT1E receptor
[32] = molecular target: 5-hydroxytryptamine receptor 2A (Homo sapiens, UniProt P28223); experiment: Binding affinity to 5HT2A receptor
[33] = molecular target: 5-hydroxytryptamine receptor 2B (Homo sapiens, UniProt P41595); experiment: Binding affinity to 5HT2B receptor
[34] = molecular target: 5-hydroxytryptamine receptor 2C (Homo sapiens, UniProt P28335); experiment: Binding affinity to 5HT2C receptor
[35] = molecular target: 5-hydroxytryptamine receptor 3A (Homo sapiens, UniProt P46098); experiment: Binding affinity to 5HT3 receptor
[36] = molecular target: 5-hydroxytryptamine receptor 5A (Homo sapiens, UniProt P47898); experiment: Binding affinity to 5HT5A receptor
[37] = molecular target: 5-hydroxytryptamine receptor 6 (Homo sapiens, UniProt P50406); experiment: Binding affinity to 5HT6 receptor
[38] = molecular target: 5-hydroxytryptamine receptor 7 (Homo sapiens, UniProt P34969); experiment: Binding affinity to 5HT7 receptor
[39] = molecular target: Alpha-1A adrenergic receptor (Homo sapiens, UniProt P35348); experiment: Binding affinity to adrenergic alpha1A receptor
[40] = molecular target: Alpha-1B adrenergic receptor (Homo sapiens, UniProt P35368); experiment: Binding affinity to adrenergic Alpha-1B receptor
[41] = molecular target: Alpha-1D adrenergic receptor (Homo sapiens, UniProt P25100); experiment: Binding affinity to adrenergic Alpha-1D receptor
[42] = molecular target: Alpha-2A adrenergic receptor (Homo sapiens, UniProt P08913); experiment: Binding affinity to adrenergic alpha2A receptor
[43] = molecular target: Alpha-2B adrenergic receptor (Homo sapiens, UniProt P18089); experiment: Binding affinity to adrenergic alpha2B receptor
[44] = molecular target: Alpha-2C adrenergic receptor (Homo sapiens, UniProt P18825); experiment: Binding affinity to adrenergic Alpha-2C receptor
[45] = molecular target: Beta-1 adrenergic receptor (Homo sapiens, UniProt P08588); experiment: Binding affinity to adrenergic beta1 receptor
[46] = molecular target: Beta-2 adrenergic receptor (Homo sapiens, UniProt P07550); experiment: Binding affinity to adrenergic beta2 receptor
[47] = molecular target: Beta-3 adrenergic receptor (Homo sapiens, UniProt P13945); experiment: Binding affinity to adrenergic beta3 receptor
[48] = Binding affinity to benzodiazepine receptor in rat brain; type: tissue-based
[49] = molecular target: D(1A) dopamine receptor (Homo sapiens, UniProt P21728); experiment: Binding affinity to dopamine D1 receptor
[50] = molecular target: D(2) dopamine receptor (Homo sapiens, UniProt P14416); experiment: Binding affinity to dopamine D2 receptor
[51] = molecular target: D(3) dopamine receptor (Homo sapiens, UniProt P35462); experiment: Binding affinity to dopamine D3 receptor

Chain of Metabotropic glutamate receptor 5 (P31424 whole entry): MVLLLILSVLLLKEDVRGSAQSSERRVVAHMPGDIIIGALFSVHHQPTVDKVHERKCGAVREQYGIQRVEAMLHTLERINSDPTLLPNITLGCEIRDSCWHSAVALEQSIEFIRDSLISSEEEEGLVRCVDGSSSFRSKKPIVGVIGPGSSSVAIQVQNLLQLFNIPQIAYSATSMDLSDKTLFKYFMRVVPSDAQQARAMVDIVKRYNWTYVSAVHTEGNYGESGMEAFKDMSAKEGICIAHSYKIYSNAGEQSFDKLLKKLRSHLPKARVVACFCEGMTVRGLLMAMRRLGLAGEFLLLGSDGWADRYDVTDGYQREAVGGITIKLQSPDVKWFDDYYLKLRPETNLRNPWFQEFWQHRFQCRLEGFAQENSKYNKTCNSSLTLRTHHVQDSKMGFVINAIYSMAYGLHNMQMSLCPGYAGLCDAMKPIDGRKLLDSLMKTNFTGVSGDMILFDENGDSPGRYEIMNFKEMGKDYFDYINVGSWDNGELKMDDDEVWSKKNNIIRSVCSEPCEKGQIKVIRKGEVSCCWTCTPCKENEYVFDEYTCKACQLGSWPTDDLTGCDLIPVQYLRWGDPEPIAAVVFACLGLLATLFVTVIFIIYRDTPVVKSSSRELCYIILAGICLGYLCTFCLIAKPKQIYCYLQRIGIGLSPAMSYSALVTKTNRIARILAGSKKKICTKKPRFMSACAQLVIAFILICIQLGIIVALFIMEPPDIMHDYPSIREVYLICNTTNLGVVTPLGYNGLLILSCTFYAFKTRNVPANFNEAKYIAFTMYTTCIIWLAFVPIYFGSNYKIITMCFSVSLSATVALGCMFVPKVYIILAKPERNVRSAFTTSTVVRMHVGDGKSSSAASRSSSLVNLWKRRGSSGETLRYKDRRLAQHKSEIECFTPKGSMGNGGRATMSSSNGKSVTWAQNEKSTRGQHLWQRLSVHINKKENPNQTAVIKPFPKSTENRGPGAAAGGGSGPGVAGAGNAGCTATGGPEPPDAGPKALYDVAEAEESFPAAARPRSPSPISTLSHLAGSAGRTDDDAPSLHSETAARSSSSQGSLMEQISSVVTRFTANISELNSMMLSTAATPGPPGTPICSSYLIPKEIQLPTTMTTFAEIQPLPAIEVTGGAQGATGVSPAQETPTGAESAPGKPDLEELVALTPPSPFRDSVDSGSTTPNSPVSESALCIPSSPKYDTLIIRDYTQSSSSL
Chain of 5-hydroxytryptamine receptor 6 (P50406 whole entry): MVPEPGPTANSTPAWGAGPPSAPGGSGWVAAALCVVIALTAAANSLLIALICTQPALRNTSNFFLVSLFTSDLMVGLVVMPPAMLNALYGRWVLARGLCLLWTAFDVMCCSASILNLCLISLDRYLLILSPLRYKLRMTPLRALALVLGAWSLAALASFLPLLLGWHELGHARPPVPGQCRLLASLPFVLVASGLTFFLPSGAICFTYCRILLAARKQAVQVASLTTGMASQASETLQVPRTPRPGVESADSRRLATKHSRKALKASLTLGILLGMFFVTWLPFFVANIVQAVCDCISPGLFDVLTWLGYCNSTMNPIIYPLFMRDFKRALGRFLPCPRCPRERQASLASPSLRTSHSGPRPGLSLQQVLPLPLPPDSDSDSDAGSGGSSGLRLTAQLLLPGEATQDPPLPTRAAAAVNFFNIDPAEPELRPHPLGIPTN
Chain of 5-hydroxytryptamine receptor 7 (P34969 whole entry): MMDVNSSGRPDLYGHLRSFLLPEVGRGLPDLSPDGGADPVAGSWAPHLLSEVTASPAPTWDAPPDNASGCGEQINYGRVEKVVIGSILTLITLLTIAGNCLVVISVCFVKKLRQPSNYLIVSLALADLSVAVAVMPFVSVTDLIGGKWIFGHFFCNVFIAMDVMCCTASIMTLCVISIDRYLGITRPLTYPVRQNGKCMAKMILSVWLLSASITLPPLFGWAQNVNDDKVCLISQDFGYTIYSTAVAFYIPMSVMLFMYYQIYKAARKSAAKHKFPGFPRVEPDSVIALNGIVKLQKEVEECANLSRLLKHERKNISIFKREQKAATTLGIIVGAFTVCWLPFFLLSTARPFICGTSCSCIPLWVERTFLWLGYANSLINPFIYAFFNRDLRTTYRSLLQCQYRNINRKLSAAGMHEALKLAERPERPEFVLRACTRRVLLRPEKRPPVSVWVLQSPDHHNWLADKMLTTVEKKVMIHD
Chain of 5-hydroxytryptamine receptor 1A (P08908 whole entry): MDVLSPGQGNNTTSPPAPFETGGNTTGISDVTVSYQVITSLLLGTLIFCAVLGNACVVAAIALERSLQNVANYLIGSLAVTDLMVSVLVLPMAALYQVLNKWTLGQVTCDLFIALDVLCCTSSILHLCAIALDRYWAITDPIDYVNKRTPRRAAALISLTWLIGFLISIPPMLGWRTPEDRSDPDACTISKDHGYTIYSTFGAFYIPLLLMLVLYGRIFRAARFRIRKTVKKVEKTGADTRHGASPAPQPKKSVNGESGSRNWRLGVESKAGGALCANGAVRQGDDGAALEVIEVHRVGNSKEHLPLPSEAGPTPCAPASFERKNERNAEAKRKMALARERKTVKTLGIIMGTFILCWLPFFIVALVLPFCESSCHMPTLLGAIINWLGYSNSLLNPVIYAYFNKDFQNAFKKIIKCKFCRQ
Chain of 5-hydroxytryptamine receptor 2A (P28223 whole entry): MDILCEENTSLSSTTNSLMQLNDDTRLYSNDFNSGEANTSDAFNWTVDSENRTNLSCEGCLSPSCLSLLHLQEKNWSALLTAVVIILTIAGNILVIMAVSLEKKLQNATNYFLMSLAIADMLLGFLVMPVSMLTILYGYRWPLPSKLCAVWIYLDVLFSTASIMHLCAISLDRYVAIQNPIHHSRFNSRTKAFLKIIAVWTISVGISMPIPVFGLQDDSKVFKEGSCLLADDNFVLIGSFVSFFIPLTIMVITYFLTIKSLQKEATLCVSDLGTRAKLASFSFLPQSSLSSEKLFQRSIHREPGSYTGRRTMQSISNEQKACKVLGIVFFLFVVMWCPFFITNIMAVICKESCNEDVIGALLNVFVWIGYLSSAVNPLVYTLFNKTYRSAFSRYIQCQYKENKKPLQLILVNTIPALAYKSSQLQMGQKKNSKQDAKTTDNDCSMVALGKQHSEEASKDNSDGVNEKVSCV
Chain of Muscarinic acetylcholine receptor M5 (P08912 whole entry): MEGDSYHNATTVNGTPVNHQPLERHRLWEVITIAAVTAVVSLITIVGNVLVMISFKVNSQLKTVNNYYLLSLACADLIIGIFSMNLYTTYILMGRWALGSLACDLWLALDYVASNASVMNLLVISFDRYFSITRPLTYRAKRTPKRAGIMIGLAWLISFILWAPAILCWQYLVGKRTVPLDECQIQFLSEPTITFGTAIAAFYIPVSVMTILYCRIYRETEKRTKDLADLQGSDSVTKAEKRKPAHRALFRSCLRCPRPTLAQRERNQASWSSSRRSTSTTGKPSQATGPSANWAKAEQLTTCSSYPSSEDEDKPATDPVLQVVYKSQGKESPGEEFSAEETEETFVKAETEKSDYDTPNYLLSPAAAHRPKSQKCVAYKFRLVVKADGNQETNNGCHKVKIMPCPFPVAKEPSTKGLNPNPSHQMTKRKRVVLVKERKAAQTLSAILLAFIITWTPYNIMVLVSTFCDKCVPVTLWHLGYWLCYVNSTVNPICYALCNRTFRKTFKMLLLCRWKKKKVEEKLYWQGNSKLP
Chain of Histamine H3 receptor (Q9Y5N1 whole entry): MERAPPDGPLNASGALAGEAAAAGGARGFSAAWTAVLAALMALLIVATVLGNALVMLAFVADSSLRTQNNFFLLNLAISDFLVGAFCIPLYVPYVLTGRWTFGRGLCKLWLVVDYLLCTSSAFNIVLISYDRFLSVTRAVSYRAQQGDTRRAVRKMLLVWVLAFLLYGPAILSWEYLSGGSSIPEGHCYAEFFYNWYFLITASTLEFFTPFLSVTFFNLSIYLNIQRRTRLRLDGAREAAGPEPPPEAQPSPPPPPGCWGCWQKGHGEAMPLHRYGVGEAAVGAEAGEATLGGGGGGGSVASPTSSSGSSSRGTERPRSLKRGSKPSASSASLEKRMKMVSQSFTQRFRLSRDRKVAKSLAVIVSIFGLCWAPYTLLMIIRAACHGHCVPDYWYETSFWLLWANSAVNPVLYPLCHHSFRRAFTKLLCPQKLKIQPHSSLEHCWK
Chain of 5-hydroxytryptamine receptor 1B (P28222 whole entry): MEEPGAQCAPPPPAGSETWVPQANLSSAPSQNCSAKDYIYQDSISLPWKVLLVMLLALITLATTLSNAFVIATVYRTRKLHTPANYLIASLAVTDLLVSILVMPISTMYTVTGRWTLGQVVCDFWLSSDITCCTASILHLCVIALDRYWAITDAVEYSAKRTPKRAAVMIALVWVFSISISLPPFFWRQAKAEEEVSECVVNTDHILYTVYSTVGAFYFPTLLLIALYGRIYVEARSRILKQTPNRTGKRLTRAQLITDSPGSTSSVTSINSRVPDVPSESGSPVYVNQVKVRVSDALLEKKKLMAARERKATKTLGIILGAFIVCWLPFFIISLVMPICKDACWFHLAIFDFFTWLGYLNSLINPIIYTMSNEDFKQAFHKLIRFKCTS
Chain of Delta-type opioid receptor (P41143 whole entry): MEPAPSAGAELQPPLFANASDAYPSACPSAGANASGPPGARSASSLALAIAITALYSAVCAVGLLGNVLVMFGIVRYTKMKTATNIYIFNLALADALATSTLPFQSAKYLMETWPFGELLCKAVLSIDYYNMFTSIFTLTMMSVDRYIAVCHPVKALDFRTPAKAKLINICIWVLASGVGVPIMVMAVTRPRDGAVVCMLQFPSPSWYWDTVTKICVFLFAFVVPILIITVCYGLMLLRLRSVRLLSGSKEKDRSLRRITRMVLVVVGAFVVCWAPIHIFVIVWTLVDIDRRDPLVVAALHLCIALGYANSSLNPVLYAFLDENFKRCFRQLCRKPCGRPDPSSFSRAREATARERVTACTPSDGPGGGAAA
Chain of Sigma non-opioid intracellular receptor 1 (Q99720 whole entry): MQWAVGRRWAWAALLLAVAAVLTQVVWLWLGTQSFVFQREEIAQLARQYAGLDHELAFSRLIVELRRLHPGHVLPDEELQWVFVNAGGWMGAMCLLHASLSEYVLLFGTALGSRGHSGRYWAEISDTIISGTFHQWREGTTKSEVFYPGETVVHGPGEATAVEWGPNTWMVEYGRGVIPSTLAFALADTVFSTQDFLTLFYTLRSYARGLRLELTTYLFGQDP

Question: For `COc1cccc(C#Cc2csc(F)n2)c1`, which Ki [1] is on record?
Answer: 22.7 nM

Question: Which Ki [1] does the source give for `N#Cc1cccc(C#Cc2csc(N)n2)c1` here?
Answer: 0.9 nM

Question: With `N#Cc1cc(F)cc(C#Cc2csc(N)n2)c1` as the compound, how does the Ki [1] read?
Answer: 0.25 nM

Question: For `N#CCc1cccc(C#Cc2csc(N)n2)c1`, which Ki [1] is on record?
Answer: 5.9 nM

Question: Which Ki [1] does the source give for `COc1cccc(C#Cc2csc(N)n2)c1` here?
Answer: 18.6 nM

Question: For `N#Cc1cccc(C#Cc2csc(Cl)n2)c1`, which Ki [1] is on record?
Answer: 0.27 nM

Question: Which Ki [1] does the source give for `N#Cc1cc(F)cc(C#Cc2csc(Cl)n2)c1` here?
Answer: 0.4 nM

Question: With `N#CCc1cccc(C#Cc2csc(Cl)n2)c1` as the compound, how does the Ki [1] read?
Answer: 3.1 nM

Question: With `COc1cccc(C#Cc2csc(Cl)n2)c1` as the compound, how does the Ki [1] read?
Answer: 8.1 nM

Question: With `N#Cc1cccc(C#Cc2csc(Br)n2)c1` as the compound, how does the Ki [1] read?
Answer: 3.7 nM

Question: With `N#Cc1cc(F)cc(C#Cc2csc(Br)n2)c1` as the compound, how does the Ki [1] read?
Answer: 0.95 nM

Question: With `N#CCc1cccc(C#Cc2csc(Br)n2)c1` as the compound, how does the Ki [1] read?
Answer: 3.3 nM

Question: Which Ki [1] does the source give for `COc1cccc(C#Cc2csc(Br)n2)c1` here?
Answer: 22.3 nM

Question: Which Ki [1] does the source give for `N#Cc1cccc(C#Cc2csc(I)n2)c1` here?
Answer: 4.2 nM

Question: Which Ki [1] does the source give for `N#Cc1cc(F)cc(C#Cc2csc(I)n2)c1` here?
Answer: 1.3 nM

Question: For `N#CCc1cccc(C#Cc2csc(I)n2)c1`, which Ki [1] is on record?
Answer: 23.3 nM

Question: With `COc1cccc(C#Cc2csc(I)n2)c1` as the compound, how does the Ki [1] read?
Answer: 133 nM

Question: Which Ki [1] does the source give for `N#Cc1cccc(C#Cc2csc(F)n2)c1` here?
Answer: 1.6 nM

Question: Which Ki [2] does the source give for `N#Cc1cc(F)cc(C#Cc2csc(F)n2)c1` here?
Answer: > 10 µM

Question: What about the Ki [3] of the same compound?
Answer: > 10 µM

Question: And the Ki [4]?
Answer: > 10 µM

Question: And the Ki [5]?
Answer: > 10 µM

Question: And the Ki [6]?
Answer: > 10 µM

Question: And the Ki [7]?
Answer: > 10 µM

Question: What about the Ki [8] of the same compound?
Answer: > 10 µM

Question: What about the Ki [9] of the same compound?
Answer: > 10 µM

Question: And the Ki [10]?
Answer: > 10 µM

Question: And the Ki [11]?
Answer: > 10 µM

Question: And the Ki [12]?
Answer: > 10 µM

Question: And the Ki [13]?
Answer: > 10 µM

Question: What about the Ki [14] of the same compound?
Answer: > 10 µM

Question: What about the Ki [15] of the same compound?
Answer: > 10 µM

Question: And the Ki [16]?
Answer: > 10 µM

Question: And the Ki [17]?
Answer: > 10 µM

Question: And the Ki [18]?
Answer: > 10 µM

Question: What about the Ki [19] of the same compound?
Answer: > 10 µM

Question: What about the Ki [20] of the same compound?
Answer: > 10 µM

Question: And the Ki [21]?
Answer: > 10 µM

Question: And the Ki [22]?
Answer: > 10 µM

Question: And the Ki [23]?
Answer: > 10 µM

Question: What about the Ki [24] of the same compound?
Answer: > 10 µM

Question: What about the Ki [25] of the same compound?
Answer: > 10 µM

Question: And the Ki [26]?
Answer: > 10 µM

Question: And the Ki [27]?
Answer: > 10 µM

Question: And the Ki [1]?
Answer: 0.28 nM

Question: And the Ki [28]?
Answer: > 10 µM

Question: What about the Ki [29] of the same compound?
Answer: > 10 µM

Question: And the Ki [30]?
Answer: > 10 µM

Question: What about the Ki [31] of the same compound?
Answer: > 10 µM

Question: And the Ki [32]?
Answer: > 10 µM

Question: What about the Ki [33] of the same compound?
Answer: > 10 µM

Question: And the Ki [34]?
Answer: > 10 µM

Question: What about the Ki [35] of the same compound?
Answer: > 10 µM

Question: And the Ki [36]?
Answer: > 10 µM

Question: And the Ki [37]?
Answer: > 10 µM

Question: What about the Ki [38] of the same compound?
Answer: > 10 µM

Question: What about the Ki [39] of the same compound?
Answer: > 10 µM

Question: What about the Ki [40] of the same compound?
Answer: > 10 µM

Question: And the Ki [41]?
Answer: > 10 µM

Question: What about the Ki [42] of the same compound?
Answer: > 10 µM

Question: And the Ki [43]?
Answer: > 10 µM

Question: And the Ki [44]?
Answer: > 10 µM

Question: What about the Ki [45] of the same compound?
Answer: > 10 µM

Question: And the Ki [46]?
Answer: > 10 µM

Question: And the Ki [47]?
Answer: > 10 µM

Question: What about the Ki [48] of the same compound?
Answer: > 10 µM

Question: What about the Ki [49] of the same compound?
Answer: > 10 µM

Question: And the Ki [50]?
Answer: > 10 µM

Question: What about the Ki [51] of the same compound?
Answer: > 10 µM

Question: With `N#CCc1cccc(C#Cc2csc(F)n2)c1` as the compound, how does the Ki [1] read?
Answer: 3.9 nM

Question: Which Ki [1] does the source give for `Fc1nc(C#Cc2ccccc2)cs1` here?
Answer: 122 nM

Question: For `N#Cc1cc(F)cc(C#Cc2csc(CF)n2)c1`, which Ki [1] is on record?
Answer: 0.036 nM

Question: For `Cc1nc(C#Cc2cc(F)cc(C#N)c2)cs1`, which Ki [1] is on record?
Answer: 0.08 nM
